Among the data in ChEMBL document CHEMBL1146523, “Antimalarial dihydroisocoumarins produced by Geotrichum sp., an endophytic fungus of Crassocephalum crepidioides” (J Nat Prod, 2003) are MIC, Activity and IC50 values, retold here.

The subject of assay [1] is Mycobacterium tuberculosis. As to the kind of experiment: Antimycobacterial activity against Mycobacterium tuberculosis H37Ra by microplate alamar blue assay. In kind it is functional. In outline: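 Growth inhibition of M. tuberculosis H37Ra in the Microplate Alamar Blue Assay. MIC read-out, with isoniazid and kanamycin sulfate as standard drugs.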
For orientation: The colour change of resazurin is a common sign of viable cells or microbes.

The subject of the next assay is Candida albicans. Briefly: Antifungal activity against Candida albicans. In kind it is functional, organism-based. The method, boiled down: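 Candida albicans growth inhibition measured by a colorimetric method. IC50 read-out, with amphotericin B as the standard drug.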
The test system of a further assay is Plasmodium falciparum. Briefly: Antimalarial activity against multidrug-resistant Plasmodium falciparum K1. Type of assay: functional, organism-based. In outline:
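Multidrug-resistant P. falciparum K1 kept in continuous culture (Trager–Jensen). In vitro activity measured by the microculture radioisotope technique (Desjardins). IC50 read-out, with chloroquine diphosphate as the standard.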

Each structure is given as a SMILES string. Converted amounts (≈) assume the structure as drawn. The source made the active and inactive calls.

The term MIC denotes the smallest concentration in the dilution series that meets the test's criterion for growth inhibition. Lower therefore signals greater potency. The IC50 is the concentration that gives 50% inhibition. A low value points to inhibition by little substance.

`NC[C@H]1O[C@H](O[C@H]2[C@H](O)[C@@H](O[C@H]3O[C@H](CO)[C@@H](O)[C@H](N)[C@H]3O)[C@H](N)C[C@@H]2N)[C@H](O)[C@@H](O)[C@@H]1O.O=S(=O)(O)O` [KANAMYCIN SULFATE] had an MIC in assay [1] of 2.5 µg/mL.
Still for that read-out and setting: under `NNC(=O)c1ccncc1` [ISONIAZID] stands 0.05 µg/mL (≈ 0.365 µM).
Regarding `C/C=C/CC[C@@H]1Cc2cc(O)c(C/C=C/C)c(O)c2C(=O)O1`, the outcome in the assay on Candida albicans and in the assay with Plasmodium falciparum was inactive. This molecule had an MIC in assay [1] of 50 µg/mL (≈ 165 µM).
In the case of `CCCCC[C@@H]1Cc2cc(O)c(CCCC)c(O)c2C(=O)O1`, the IC50 in the assay on Candida albicans is 33 µg/mL (≈ 108 µM); in the assay on Plasmodium falciparum, 2.6 µg/mL (≈ 8.49 µM). Besides, the outcome in assay [1] was inactive.
Consider `C[C@@H]1[C@H](O)[C@@H](C)/C=C/C=C/C=C/C=C/C=C/C=C/C=C/[C@H](O[C@@H]2O[C@H](C)[C@@H](O)[C@H](N)[C@@H]2O)C[C@@H]2O[C@](O)(C[C@@H](O)C[C@@H](O)[C@H](O)CC[C@@H](O)C[C@@H](O)CC(=O)O[C@H]1C)C[C@H](O)[C@H]2C(=O)O` [AMPHOTERICIN B], for which the half-inhibitory concentration (IC50) with Candida albicans came to 0.01 µg/mL (≈ 0.0108 µM).
With `C/C=C/CC[C@@H]1Cc2cc(O)c(CCCC)c(O)c2C(=O)O1`, the IC50 came out at 19 µg/mL (≈ 62.4 µM) in the assay on Candida albicans and 4.7 µg/mL (≈ 15.4 µM) with Plasmodium falciparum. This molecule also came in with an MIC in assay [1] of 25 µg/mL (≈ 82.1 µM).
